Holding throughout (format): cell-based, Candida auris
Data set [1] concerns C. auris CBS10913. The data set can be described thus: Intracellular drug accumulation assay. The settings on record: C. auris CBS10913, 20 µM, 10 min, 30 °C, PBS, silicone oil centrifugation, LC-MS. A digest of the protocol: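 Yeast subcultured in SDB at 30 °C with shaking to mid-log (OD530 ≈ 0.6), washed twice in PBS and resuspended in PBS. Equilibrated 5 min at 30 °C, then test compound added to 20 µM final for 10 min. Cells spun at 13,000×g through pre-cooled silicone oil; intracellular compound quantified by LC-MS. Biological triplicates.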

Data set [2] concerns C. auris CBS12775. The data set can be described thus: Checkerboard assay coniotin A with caspofungin. Conditions: refractory C. auris, checkerboard (Fig. 4a).
Data set [3] deals with C. auris CBS 10913. Briefly: High-throughput screening of crude extracts and PFL fractions. The settings on record: identified in active fractions of WAC11175, result in words. A digest of the protocol: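 Primary screen: C. auris CBS 10913 colonies grown on YPD agar at 30 °C for 48 h, then suspended in RPMI 1640. 1 µL crude extract or fraction added to 49 µL culture in 384-well format, in duplicate. […] OD530 read after 48 h; hits defined as ≥75% growth inhibition versus untreated. For follow-up, producer strains were regrown on Bennett's agar at 30 °C for 7 days, extracts fractionated on C18, and DMSO-dissolved fractions retested in broth microdilution.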

These results are taken from article PMC12334575 (Nature Communications, 2025).

As for `CC[C@H](C)C[C@H](C)CCCCCCCCC(=O)N[C@H]1C[C@@H](O)[C@@H](NCCN)NC(=O)[C@@H]2[C@@H](O)CCN2C(=O)[C@H]([C@H](O)CCN)NC(=O)[C@H]([C@H](O)[C@@H](O)c2ccc(O)cc2)NC(=O)[C@@H]2C[C@@H](O)CN2C(=O)[C@H]([C@@H](C)O)NC1=O` [Caspofungin], the Intracellular accumulation entry in data set [1] was “measurable accumulation”. Moreover, in data set [2], the “MIC of caspofungin in the presence of coniotin A” value came to 2 µg/mL.
Take enniatin A1: in data set [3], the “Activity against C. auris” value was “significant activity”.
As for enniatin B1, the “Activity against C. auris” value in data set [3] is “significant activity”.
